Test [1] in a line: Her2 expression decrease, cell viability multiplex – SKBR3 breast tumor cells, AlphaScreen, ATP viability, primary screen (AID 461;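 active = Her2 level under about 52% in both replicate screens, with viability over 70% of control, limit read from the data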;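 as to Her2 level: lower value means less Her2 protein in the cells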;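 as to viability: percent of carrier control wells set as 100% viability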). The settings on record: SKBR3 Her2 protein level, 18-24 h, measured here: SKBR3 viability, ATP luminescence, at 10 µM. In general terms: Alpha assays give light when donor and acceptor beads are brought close together.
The target in test [2] is Receptor tyrosine-protein kinase erbB-2 (Homo sapiens) (UniProt P04626). The test is described as above. The settings on record: 18-24 h, at 10 µM, stronger effect = lower value.
Test [3] is described as follows: reduced viability of SK-BR-3 breast cancer cells – cell-based, 24 h, human, pilot screen (AID 572).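 Also: compound exposure lasted between 18 and 24 h rather than exactly 24 h; 100% = carrier-treated control wells.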 The conditions noted are these: SK-BR-3 viability, CellTiter-Glo luminescence, at 10 µM, stronger effect = lower value. In general terms: Cellular ATP, detected with luciferase, serves as a proxy for viable cell number.
Test [4] can be described thus: HUVEC growth inhibition – cell-based, human, primary screen (AID 575;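 active = viability at or below 30% in both replicate assays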;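 also: 100% = median of untreated cell wells with 0.1% DMSO on each plate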). The conditions noted are these: HUVEC proliferation, CellTiter-Glo luminescence, 72 h; at 10 µM; stronger effect = lower value. In short, it runs like this:
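System – primary HUVEC, no more than 12 passages · Medium – Low-serum (2% FBS) EBM, supplemented · Times – 72 h exposure, 37 °C, 5% CO2, 30 min RT equilibration · Measured by – luminescent ATP assay · Read-out – % viability relative to median vehicle-well signal on each plate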

A short description of test [5]: H69AR cell proliferation blockers – human, duplicate replicates, primary screen (AID 580;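 active = viability at or under a set limit in both replicates, limit being median viability minus 3 SD, cut at about 48% in these data, passing the limit was not always enough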;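 also: 100% = mean luminescence of untreated wells and 0% = no signal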). The settings on record: H69AR lung tumor cells viability, ATP luminescence, 72 h; at 10 µM; stronger effect = lower value.
A short description of test [6]: MRP1 drug-resistance reversers in H69AR cells – cell-based, doxorubicin co-treatment, pilot screen (AID 601;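 active = viability loss from added drug above about 55%, and viability with drug at most 40%, in both replicates, limit read from the data, passing the limit was not always enough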). The settings on record: CellTiter-Glo, 72 h, at 10 µM; for differential viability (reversal): stronger effect = higher value.
Test [7] can be described thus: yeast transport mutant growth inhibition pilot in 384-well plates, post-Golgi transport modulator project (AID 636; in the data active = inhibition above about 31%). The conditions noted are these: absorbance 615 nm, about 18 h, stronger effect = higher value.
Test [8] is described as follows: growth suppression of yeast trafficking mutant, preliminary HTS, modulators of trafficking downstream of Golgi apparatus project, 1536-format plate, OD 615 nm (AID 637; in the data active = inhibition above about 30%). The conditions noted are these: yeast transport mutant growth, absorbance 615 nm, 18 h; stronger effect = higher value.
[9] abbreviates: H69AR cells + 2 uM doxorubicin, measured here: viability with 2 uM doxorubicin, stronger effect = lower value.
[10] abbreviates: H69AR cells, compound alone cytotoxicity.

The source made the active and inactive calls.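 The calls were made as follows, unless noted: active = viability at or below 10% of carrier control in both of two separate runs; inconclusive = viability at or below 10% in only one of the two runs; inactive = the rest.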

Sequence of Receptor tyrosine-protein kinase erbB-2 (Homo sapiens) (P04626 whole entry, looked up): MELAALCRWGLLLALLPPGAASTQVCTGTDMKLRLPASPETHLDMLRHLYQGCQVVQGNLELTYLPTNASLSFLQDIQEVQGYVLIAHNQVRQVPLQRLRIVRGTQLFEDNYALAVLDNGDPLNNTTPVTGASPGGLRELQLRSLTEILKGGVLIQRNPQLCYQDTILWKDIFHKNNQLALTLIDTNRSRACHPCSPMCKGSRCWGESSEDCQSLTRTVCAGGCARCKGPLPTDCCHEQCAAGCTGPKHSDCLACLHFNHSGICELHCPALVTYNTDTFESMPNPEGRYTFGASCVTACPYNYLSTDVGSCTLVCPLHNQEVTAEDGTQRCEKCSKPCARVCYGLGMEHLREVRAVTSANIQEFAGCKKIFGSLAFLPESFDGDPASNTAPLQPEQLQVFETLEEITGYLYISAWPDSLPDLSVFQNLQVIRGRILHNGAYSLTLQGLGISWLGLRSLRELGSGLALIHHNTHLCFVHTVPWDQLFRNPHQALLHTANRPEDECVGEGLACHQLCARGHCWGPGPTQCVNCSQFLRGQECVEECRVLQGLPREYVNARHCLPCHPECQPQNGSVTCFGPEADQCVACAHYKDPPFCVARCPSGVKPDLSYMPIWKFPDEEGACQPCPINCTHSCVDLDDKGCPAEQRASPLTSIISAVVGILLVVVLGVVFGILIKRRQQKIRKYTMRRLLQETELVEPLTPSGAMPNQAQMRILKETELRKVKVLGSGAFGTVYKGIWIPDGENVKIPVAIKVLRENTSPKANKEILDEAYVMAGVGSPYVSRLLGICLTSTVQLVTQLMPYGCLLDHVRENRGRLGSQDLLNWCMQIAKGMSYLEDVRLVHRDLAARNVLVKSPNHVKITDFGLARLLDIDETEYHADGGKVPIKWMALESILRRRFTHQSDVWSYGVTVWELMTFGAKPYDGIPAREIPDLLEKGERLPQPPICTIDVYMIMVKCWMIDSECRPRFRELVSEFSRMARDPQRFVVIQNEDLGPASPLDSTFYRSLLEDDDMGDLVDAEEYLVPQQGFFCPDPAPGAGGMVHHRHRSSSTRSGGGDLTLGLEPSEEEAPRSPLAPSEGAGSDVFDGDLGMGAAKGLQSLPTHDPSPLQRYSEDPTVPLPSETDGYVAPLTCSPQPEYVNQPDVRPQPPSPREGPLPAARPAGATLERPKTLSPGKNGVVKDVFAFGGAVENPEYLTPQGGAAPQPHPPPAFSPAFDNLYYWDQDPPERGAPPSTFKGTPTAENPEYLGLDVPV

Regarding `CCN(CC)C(=O)c1sc(NC(=O)c2ccco2)c(C#N)c1C`, the viability in test [1] was 99.5%; in test [3] it was 99.5% (inactive); in test [4], 88% (inactive); in test [5], 79.3% (inactive); in test [6] (setting [9]), 86.6%; in test [6] (setting [10]), 79.3%. For the same molecule, the Her2 level in test [2] is 103% (inactive). For the same molecule, the differential viability (reversal) in test [6] (H69AR cells + 2 uM doxorubicin) was -7.3% (inactive). In addition, the inhibition is -4.74% (inactive) in test [7] and -7.26% (inactive) in test [8].

For the molecule `Cc1cc(NC(=O)CSc2ccc3nnc(-c4cccc(F)c4)n3n2)no1`, the viability in test [1] was 108%; in test [3], 108% (inactive); in test [4], 103% (inactive); in test [5], 94.6% (inactive); in test [6] (setting [9]) it was 86.4%; in test [6] (setting [10]) it was 94.6%. For the same molecule, the Her2 level in test [2] was 102% (inactive). In addition, the differential viability (reversal) in test [6] (H69AR cells + 2 uM doxorubicin) was 8.17% (inactive). Moreover, the figures for the inhibition in test [7] and in test [8] were -4.19% (inactive) and -4.17% (inactive), respectively.

`COC(=O)C1=C(C)Nc2nnnn2C1c1cccs1` (stereo not given): the viability in test [1] was 95.5%; in test [3], 95.5% (inactive); in test [4] it was 104% (inactive); in test [5] it was 96.9% (inactive); in test [6] (setting [9]) it was 93.8%; in test [6] (setting [10]), 96.9%. The Her2 level in test [2] is 101% (inactive). Moreover, in test [6] (H69AR cells + 2 uM doxorubicin), the differential viability (reversal) is 3.09% (inactive). In addition, the inhibition in test [7] is 2.84% (inactive); in test [8], 5.71% (inactive).

`CS(=O)(=O)NCc1ccc(C(=O)NCc2ccccc2)cc1`: the viability in test [1] is 101%; in test [3], 101% (inactive); in test [4], 83.5% (inactive); in test [5], 113% (inactive); in test [6] (setting [9]) it was 94.4%; in test [6] (setting [10]), 113%. In test [2], the Her2 level is 97% (inactive). Besides, in test [6] (H69AR cells + 2 uM doxorubicin), the differential viability (reversal) was 18.6% (inactive). Besides, the values for the inhibition in test [7] and in test [8] were -4.47% (inactive) and 4% (inactive), respectively.

Consider `CCN1CCCC1CN=Cc1c(O)n(-c2ccccc2)c(=O)c2ccccc12` (stereo not given), for which the viability in test [1] was 82%; in test [3] it was 82% (inactive); in test [4], 96.9% (inactive); in test [5] it was 92.9% (inactive); in test [6] (setting [9]), 95%; in test [6] (setting [10]), 92.9%. The Her2 level in test [2] is 106% (inactive). Further, the differential viability (reversal) in test [6] (H69AR cells + 2 uM doxorubicin) was -2.08% (inactive). The figures for the inhibition in test [7] and in test [8] were -6.89% (inactive) and -2.54% (inactive), respectively.

Regarding `CC(C)Cn1c(CN2CCN(c3ccccc3F)CC2)nc2c1c(=O)[nH]c(=O)n2C`, the viability is 93% in test [1]; 93% (inactive) in test [3]; 72.9% (inactive) in test [4]; 93% (inactive) in test [5]; 84.8% in test [6] (setting [9]); 93% in test [6] (setting [10]). The Her2 level in test [2] is 93% (inactive). For the same molecule, in test [6] (H69AR cells + 2 uM doxorubicin), the differential viability (reversal) is 8.27% (inactive). Moreover, the results for the inhibition in test [7] and in test [8] were -4.27% (inactive) and -0.66% (inactive), respectively.

Take `Cc1cc(NC(=O)CSc2nnc(COc3cccc(C)c3C)n2Cc2ccco2)no1`: the viability was 102% in test [1]; 102% (inactive) in test [3]; 97.5% (inactive) in test [4]; 104% (inactive) in test [5]; 85% in test [6] (setting [9]); 104% in test [6] (setting [10]). In test [2], the Her2 level is 94% (inactive). Also, the differential viability (reversal) in test [6] (H69AR cells + 2 uM doxorubicin) was 19.5% (inactive). Also, the inhibition is -4.59% (inactive) in test [7] and -0.79% (inactive) in test [8].

As for `CCCOc1ccc(-c2nnn(CC(=O)Nc3cccc(C(=O)OC)c3)n2)cc1`, the viability is 100% in test [1]; 100% (inactive) in test [3]; 64.3% (inactive) in test [4]; 48% (active) in test [5]; 54% in test [6] (setting [9]); 48% in test [6] (setting [10]). Also, the Her2 level in test [2] is 98% (inactive). The differential viability (reversal) in test [6] (H69AR cells + 2 uM doxorubicin) was -5.98% (inactive). Also, the figures for the inhibition in test [7] and in test [8] were 1.87% (inactive) and 21.1% (inactive), respectively.

Take `COc1ccc(Nc2nc(OC)nc(N3CCN(c4ccc(OC)cc4)CC3)n2)cc1`: the viability in test [1] was 123%; in test [3], 123% (inactive); in test [4], 66.7% (inactive); in test [5] it was 71.3% (inactive); in test [6] (setting [9]), 77%; in test [6] (setting [10]), 71.3%. In test [2], the Her2 level was 98% (inactive). The differential viability (reversal) in test [6] (H69AR cells + 2 uM doxorubicin) is -5.71% (inactive). Further, the inhibition in test [7] was -6.27% (inactive); in test [8] it was -3.06% (inactive).

With `O=C(CC1CCS(=O)(=O)C1)Nc1ccc[nH]c1=O` (stereo not given), the viability in test [1] was 102%; in test [3] it was 102% (inactive); in test [4], 88.1% (inactive); in test [5], 106% (inactive); in test [6] (setting [9]) it was 92.3%; in test [6] (setting [10]), 106%. Moreover, the Her2 level in test [2] was 82.5% (inactive). Besides, the differential viability (reversal) in test [6] (H69AR cells + 2 uM doxorubicin) is 14.1% (inactive). Also, the inhibition in test [7] is -4.74% (inactive); in test [8], -8% (inactive).

As to `CCOC(=O)CNC(=O)CSc1ncnc2c1cnn2Cc1ccccc1`, the viability in test [1] was 96%; in test [3], 96% (inactive); in test [4], 54.5% (inactive); in test [5], 100% (inactive); in test [6] (setting [9]), 90.1%; in test [6] (setting [10]), 100%. For the same molecule, the Her2 level in test [2] was 82.5% (inactive). Further, the differential viability (reversal) in test [6] (H69AR cells + 2 uM doxorubicin) was 10.3% (inactive). Besides, the values for the inhibition in test [7] and in test [8] were -5.84% (inactive) and -6.56% (inactive), respectively.

For the molecule `CS(=O)(=O)N(Cc1nc2sc3c(c2c(=O)[nH]1)CCCC3)C1CCCCC1`, the viability in test [1] was 91%; in test [3], 91% (inactive); in test [4] it was 77.9% (inactive); in test [5] it was 84% (inactive); in test [6] (setting [9]), 82.7%; in test [6] (setting [10]) it was 84%. Also, the Her2 level in test [2] is 112% (inactive). Further, in test [6] (H69AR cells + 2 uM doxorubicin), the differential viability (reversal) is 1.24% (inactive). For the same molecule, the inhibition in test [7] was -4.8% (inactive); in test [8] it was -0.49% (inactive).

As for `CC1(C)CC(=O)C(C=Nc2ccc3c(c2)OCO3)=C(O)C1`, the viability in test [1] is 114%; in test [3], 114% (inactive); in test [4], 79.2% (inactive); in test [5], 75.5% (inactive); in test [6] (setting [9]), 103%; in test [6] (setting [10]), 75.5%. The Her2 level in test [2] was 113% (inactive). Besides, the differential viability (reversal) in test [6] (H69AR cells + 2 uM doxorubicin) was -27.7% (inactive). Further, the inhibition in test [7] was 0% (inactive); in test [8] it was -4.33% (inactive).

Consider `O=C(CCN1C(=O)C2C3C=CC(C3)C2C1=O)NCCc1ccccc1Cl` (stereo not given), for which the viability in test [1] was 95%; in test [3] it was 95% (inactive); in test [4], 94.2% (inactive); in test [5], 95.2% (inactive); in test [6] (setting [9]), 84.7%; in test [6] (setting [10]) it was 95.2%. Besides, in test [2], the Her2 level was 68.5% (inactive). Also, the differential viability (reversal) in test [6] (H69AR cells + 2 uM doxorubicin) is 10.5% (inactive). The inhibition is -6.49% (inactive) in test [7] and -5.08% (inactive) in test [8].

In the case of `COCCN(CC(=O)NC1CCCCC1)C(=O)CSc1nc2ccccc2o1`, the viability in test [1] was 98%; in test [3], 98% (inactive); in test [4], 90.8% (inactive); in test [5] it was 97.6% (inactive); in test [6] (setting [9]) it was 93.5%; in test [6] (setting [10]), 97.6%. Further, in test [2], the Her2 level was 96% (inactive). Besides, the differential viability (reversal) in test [6] (H69AR cells + 2 uM doxorubicin) is 4.13% (inactive). Also, the inhibition in test [7] was -0.39% (inactive); in test [8] it was -5.24% (inactive).

What is called viability is a read-out of living cells in per cent, often relative to untreated cells. The inhibition is the change of the read-out against control, counted positive when it falls.

(Values after PubChem BioAssay.)
